The record followed here is paper PMC8978969 (RSC Advances, 2022).

In brackets after ≈: the same amount, converted by molar mass. Several values for one entry are separate records, joined by “and”; a condition that tells them apart may be missing. Identical values can stand only once.

The nature of series [1]: Equilibrium solubility. The format is physicochemical. As to conditions: for solubility at 24 h: thermodynamic from solid.
A short description of series [2]: Partition coefficients by shake-flask method. The format is physicochemical. An outline of the steps: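 Shake-flask method per OECD guidelines. n-Octanol and ultrapure water were mutually saturated by 24 h in a thermostat shaker, then 72 h standing. After partitioning, phases were centrifuged to separate completely, and drug in each phase was measured by HPLC to give logP. For logD7.4, 0.01 M PBS pH 7.4 replaced water, with otherwise identical steps.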

Series [3] can be described thus: Solution stability assay. Format: physicochemical. To be noted: 37 °C.
A short description of series [4]: 24 h kinetic saturation solubilities. The format is physicochemical.
A short description of series [5]: Gastrointestinal tract parallel artificial membrane permeability assay. The format is in vitro ADME. As to conditions: PAMPA. An outline of the steps: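 Donor solutions were made in Tris buffer pH 6.5 at several drug concentrations starting from 150 μg ml−1. The acceptor-well hydrophobic filter (0.45 μm) was coated with 2% soybean L-α-phosphatidylcholine in n-dodecane, and the acceptor held Tris buffer pH 7.4. The sandwich was incubated 16 h at room temperature. Receiver solution was quantified by HPLC, n = 6. Papp (cm s−1) was calculated from a published equation.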

Series [6] can be described thus: Cytotoxicity test. Format: cell-based. As to conditions: human, Caco-2 cells. The gist of the method:
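Caco-2 cells were grown in DMEM with 10% FBS and 1% penicillin/streptomycin at 37 °C in 5% CO2. Cells were seeded at 4 × 10^3 per well and left 16 h. Test compounds were dissolved in DMSO and serially diluted in DMEM, then applied for 24 h. CCK-8 was added for 3 h and absorbance read at 450 nm. IC50 was derived from a concentration–survival plot, mean ± SD of triplicates.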

Regarding “Gliclazide tributyl(tetradecyl)phosphonium ionic liquid [[P6,6,6,14][GLI]]”, the “Solubility, FaSSIF” value in series [1] (FaSSIF (pH 6.5), 37 °C, as GLI, n = 3, mean ± SD) is 34.53 ± 2.79 µg/mL. Besides, the “Solubility, PBS 7.4” value in series [1] (PBS pH 7.4, 37 °C, as GLI, n = 3, mean ± SD) turned out to be 301.87 ± 6.82 µg/mL. Also, in series [1] (SIF (pH 6.8), 37 °C, as GLI, n = 3, mean ± SD), the “Solubility, SIF” value stood at 102.43 ± 11.54 µg/mL. Moreover, the “Solubility, Blank FaSSIF” value in series [1] (blank FaSSIF, 37 °C, as GLI, n = 3, mean ± SD) stood at 32.14 ± 1.56 µg/mL. Besides, in series [1] (water, 37 °C, 24 h, as GLI, n = 3, mean ± SD), the “Solubility, Water” value is 1.5 µg/mL and 1.51 ± 0.13 µg/mL. Besides, in series [2] (n-octanol/PBS 7.4, 37 °C), the “log D7.4” value is recorded as 0.69 ± 0.02. In addition, in series [2] (n-octanol/water, 37 °C), the log partition coefficient (log P) was 2.72 ± 0.24.

In the case of `Cc1ccc(S(=O)(=O)NC(=O)NN2CC3CCCC3C2)cc1` (stereo not drawn) [GLI, Gliclazide], the solubility at 24 h is 196 ± 3.32 µg/mL (≈ 606 µM) in series [1] (FaSSIF, 37 °C, pH 6.5, fassif); 30.1 ± 1.07 µg/mL (≈ 93.2 µM) in series [1] (FeSSIF, 37 °C, pH 5, fessif); 43.5 ± 1.67 µg/mL (≈ 135 µM) in series [1] (Milli-Q water, 37 °C, water); 1590 ± 103 µg/mL (≈ 4910 µM) in series [1] (PBS 7.4, 37 °C, pH 7.4, aqueous buffer); 584 ± 23 µg/mL (≈ 1810 µM) in series [1] (SIF, 37 °C, pH 6.8, fassgf or other biorelevant); 190.6 ± 0.63 µg/mL (≈ 589 µM) in series [1] (blank FaSSIF, 37 °C, pH 6.5, aqueous buffer). Also, the solubility at 24 h in series [1] (blank FeSSIF, 37 °C, pH 5, aqueous buffer) came out at 28.7 ± 0.99 µg/mL (≈ 88.7 µM). In series [1] (Tris buffer pH 6.5, pH 6.5), the thermodynamic solubility at 24 h was 178 µg/mL (≈ 550 µM). This compound also yielded a log distribution coefficient (logD) in series [2] (n-octanol/PBS 7.4, pH 7.4) of 0.45 ± 0.01. This compound also displayed a logP in series [2] (n-octanol/water) of 1.71 ± 0.03. Also, the “Solution stability in SIF” value in series [3] (SIF, whole experiment period (24 h)) was “relatively stable”. Moreover, the “Initial content remained at 24 h” value in series [3] (pH 7.4 buffer (PBS 7.4), 20 μg ml^−1 GLI, 24 h) is reported as “zero”. In series [4] (Milli-Q water), this compound had a kinetic solubility at 12 h of 40.3 µg/mL (≈ 125 µM). Further, in series [4] (PBS 7.4, SIF and FaSSIF), the “Time within which peak concentration was achieved” value is on record as not above 6 h. Besides, in series [4] (water), the “Time of peak concentration” value turned out to be 4 h. Also, the apparent permeability (Papp) at 16 h, 150 μg ml^−1 in series [5] amounted to 2.46 ×10⁻⁶ cm/s. Moreover, the midpoint of inhibition in series [6], the IC50 at 24 h, lay at 20.8 ± 1.11 mM.
